The values below come from ChEMBL document CHEMBL3808298, “The combination of quinazoline and chalcone moieties leads to novel potent heterodimeric modulators of breast cancer resistance protein (BCRP/ABCG2)” (Eur J Med Chem, 2016).

Data set [1] concerns the target T1, Broad substrate specificity ATP-binding cassette transporter ABCG2 (Homo sapiens, UniProt Q9UNQ0).
T1 sequence (Q9UNQ0 whole entry): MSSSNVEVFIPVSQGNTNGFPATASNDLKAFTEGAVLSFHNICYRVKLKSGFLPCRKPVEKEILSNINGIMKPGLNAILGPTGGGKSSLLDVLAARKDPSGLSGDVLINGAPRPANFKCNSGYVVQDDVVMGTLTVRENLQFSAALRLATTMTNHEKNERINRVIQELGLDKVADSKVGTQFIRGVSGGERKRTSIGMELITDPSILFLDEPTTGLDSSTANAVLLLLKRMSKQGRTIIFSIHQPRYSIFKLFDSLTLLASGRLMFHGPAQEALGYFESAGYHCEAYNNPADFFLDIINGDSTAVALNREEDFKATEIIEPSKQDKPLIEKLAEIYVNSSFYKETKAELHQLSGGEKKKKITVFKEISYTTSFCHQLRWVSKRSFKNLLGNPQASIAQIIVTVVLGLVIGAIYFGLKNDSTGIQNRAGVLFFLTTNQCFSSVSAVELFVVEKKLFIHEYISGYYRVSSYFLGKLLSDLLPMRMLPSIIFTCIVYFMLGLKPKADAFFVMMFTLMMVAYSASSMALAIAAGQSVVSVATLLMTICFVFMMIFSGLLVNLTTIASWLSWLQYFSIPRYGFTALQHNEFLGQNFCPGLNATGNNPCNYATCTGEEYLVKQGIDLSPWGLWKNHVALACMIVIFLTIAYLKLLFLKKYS
The data set can be described thus: Inhibition of human C-terminal GFP-tagged ABCG2 expressed in MDCK2 cells using pheophorbide A as substrate preincubated for 20 mins followed by substrate addition measured after 120 mins by flow cytometry. In kind it is cell-based, MDCK-II. Put shortly: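 MDCK II BCRP cells, about 45,000/well in KHB, preincubated with compound for 20 min at 37 °C, 5% CO2. Pheophorbide A added (5 µM solution), then 120 min to steady state. Flow cytometry: excitation 488 nm, emission >670 nm (FL3); GFP in FL1. IC50 from 4-parameter logistic fit; duplicates.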

The target of data set [2] is T1, Broad substrate specificity ATP-binding cassette transporter ABCG2. The data set can be described thus: Inhibition of vanadate-sensitive ATPase activity of recombinant human ABCG2 expressed in baculovirus infected Sf9 cell membrane assessed as decrease in inorganic phosphate production at 1 uM after 20 mins by colorimetry. Particulars: sf9, 20 min; call rule not given here. The method in brief:
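Sf9 membranes from cells infected with baculovirus carrying human wild-type ABCG2, cholesterol-loaded; protein by BCA. Buffer: 40 mM MOPS-Tris pH 7.0, 50 mM KCl, 2 mM DTT, 500 µM EGTA-Tris, 5 mM azide, 1 mM ouabain, 10 µg protein. Reaction started with 3.3 mM MgATP, 20 min at 37 °C. Basal activity with 1 mM orthovanadate; 1 µM quercetin and 1 µM Ko143 as references. Pi by molybdate/ascorbate at 880 nm against K2HPO4 standard; triplicates.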

The target of data set [3] is ATP-dependent translocase ABCB1 (Homo sapiens, UniProt P08183). Description: Inhibition of ABCB1 in human A2780/ADR cells incubated for 30 mins measured up to 3600 secs with time intervals of 60 secs by calcein accumulation assay. It is filed as cell-based.
Sequence of ATP-dependent translocase ABCB1 (P08183 whole entry): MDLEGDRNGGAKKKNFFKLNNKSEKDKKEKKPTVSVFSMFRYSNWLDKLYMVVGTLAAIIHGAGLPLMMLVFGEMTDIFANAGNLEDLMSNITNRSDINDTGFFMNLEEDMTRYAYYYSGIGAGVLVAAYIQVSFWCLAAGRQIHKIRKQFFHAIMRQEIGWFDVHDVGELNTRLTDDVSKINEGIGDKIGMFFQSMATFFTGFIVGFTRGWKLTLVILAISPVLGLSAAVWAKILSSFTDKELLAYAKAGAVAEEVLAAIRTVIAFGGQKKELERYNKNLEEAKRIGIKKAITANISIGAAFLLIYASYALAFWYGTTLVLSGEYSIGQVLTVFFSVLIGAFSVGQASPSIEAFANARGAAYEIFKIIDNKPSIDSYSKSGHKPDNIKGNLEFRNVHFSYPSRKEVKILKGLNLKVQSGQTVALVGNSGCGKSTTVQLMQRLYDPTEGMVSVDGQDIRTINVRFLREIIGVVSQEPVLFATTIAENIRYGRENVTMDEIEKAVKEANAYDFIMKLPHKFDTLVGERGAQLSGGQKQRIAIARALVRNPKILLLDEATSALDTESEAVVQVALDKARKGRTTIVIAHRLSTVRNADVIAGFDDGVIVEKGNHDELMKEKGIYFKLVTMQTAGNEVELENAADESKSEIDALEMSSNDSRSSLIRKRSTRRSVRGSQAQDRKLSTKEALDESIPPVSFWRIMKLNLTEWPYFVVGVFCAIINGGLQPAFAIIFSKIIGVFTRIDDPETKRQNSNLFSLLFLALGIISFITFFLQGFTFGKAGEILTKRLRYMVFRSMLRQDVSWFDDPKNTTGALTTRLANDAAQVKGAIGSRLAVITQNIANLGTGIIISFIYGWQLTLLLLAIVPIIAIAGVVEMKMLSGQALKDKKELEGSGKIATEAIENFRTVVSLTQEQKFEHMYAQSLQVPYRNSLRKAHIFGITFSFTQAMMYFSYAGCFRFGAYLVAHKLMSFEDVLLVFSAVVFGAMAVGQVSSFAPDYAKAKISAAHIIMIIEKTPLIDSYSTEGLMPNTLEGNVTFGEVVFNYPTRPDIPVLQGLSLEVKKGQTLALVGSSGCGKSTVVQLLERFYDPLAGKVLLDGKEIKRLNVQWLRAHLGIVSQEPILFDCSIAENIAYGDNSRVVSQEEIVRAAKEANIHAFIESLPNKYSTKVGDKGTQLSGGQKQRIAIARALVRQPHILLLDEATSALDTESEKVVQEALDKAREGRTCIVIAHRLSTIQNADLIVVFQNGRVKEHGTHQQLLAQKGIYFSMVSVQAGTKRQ
A short description of data set [4]: Cytotoxicity against MDCK2 cells assessed as reduction in cell viability after 72 hrs by MTT assay. In kind it is cell-based, Canis lupus familiaris, MDCK-II. The conditions noted are these: dog. Put shortly: (§1)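 Seeding 3 x 10³ cells/well, 6 h attachment at 37 °C, 5% CO2, then compound for 72 h. Controls: 10% DMSO (positive), medium (negative). MTT 5 mg/ml stock for 1 h; formazan in DMSO; A570, background 690 nm. Normalized to control; GI50 from variable-slope sigmoidal fit.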

Data set [5] in a line: Cytotoxicity against MDCK2 cells expressing human C-terminal GFP-tagged ABCG2 assessed as reduction in cell viability after 72 hrs by MTT assay. It is filed as ADME, cell-based, Canis lupus familiaris, MDCK-II. Particulars: dog. Put shortly:
as §1
On the technique in general: Tetrazolium assays rely on reduction of a dye to a coloured formazan, in cell work by metabolically active cells.

Another data set concerns ABCG2. The data set can be described thus: Therapeutic ratio of GI50 for MDCK2 cells expressing human C-terminal GFP-tagged ABCG2 to IC50 for human C-terminal GFP-tagged ABCG2 expressed in MDCK2 cells. In kind it is ADME, cell-based. The conditions noted are these: dog, read-out: TI. The method in brief:
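Ratio of GI50 from a 72 h MTT assay in MDCK II BCRP cells to IC50 from the pheophorbide A assay in the same cells.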

The nature of data set [6]: Cytotoxicity against MDCK2 cells expressing human C-terminal GFP-tagged ABCG2 assessed as reduction in cell viability at 10 uM after 72 hrs by MTT assay. It is filed as ADME, cell-based, Canis lupus familiaris. Particulars: dog, mdck-ii.
Data set [7] is described as follows: Cytotoxicity against MDCK2 cells assessed as reduction in cell viability at 10 uM after 72 hrs by MTT assay. In kind it is cell-based, Canis lupus familiaris. The conditions noted are these: dog, mdck-ii.

The term IC50 denotes the concentration that inhibits the measured activity by half. `COc1ccc(-c2nc(Nc3ccc(C(=O)/C=C/c4ccccc4)cc3)c3ccccc3n2)cc1OC` gave an IC50 in data set [1] of 1090 nM.
Broadly, the GI50 is the concentration at which growth is held to half of that of the control. On to `COc1ccc(/C=C/C(=O)c2cccc(Nc3ncnc4cc(OC)c(OC)cc34)c2)cc1`, for which the IC50 in data set [1] was 320 nM; in data set [3], 4.15 µM. Also, in data set [2], the “inhibition (INH)” value is “Active”. For the same compound, the GI50 at 72 h amounted to 16.9 µM in data set [4] and 12.7 µM in data set [5]. Besides, in the data set on ABCG2, the selectivity ratio came out at 40.
As for `O=C(/C=C/c1ccccc1)c1ccc(Nc2nc(-c3ccccc3)nc3ccccc23)cc1`, the IC50 in data set [1] came out at 920 nM.
As to `COc1ccc(/C=C/C(=O)c2cccc(Nc3ncnc4ccccc34)c2)cc1`, the values for the IC50 in data set [1] and in data set [3] were 890 nM and 7.08 µM, respectively.
The compound `COc1ccc(/C=C/C(=O)c2ccc(Nc3ncnc4cc(OC)c(OC)cc34)cc2)cc1OC` showed an IC50 in data set [1] of 1230 nM. For the same compound, the “inhibition (INH)” value in data set [2] is “Active”.
`COc1ccc(/C=C/C(=O)c2cccc(Nc3nc(-c4ccccc4)nc4ccccc34)c2)cc1` returned an IC50 in data set [1] of 970 nM.
For the compound `COc1ccc(/C=C/C(=O)c2ccc(Nc3nc(-c4ccccc4)nc4ccccc34)cc2)cc1OC`, the IC50 in data set [1] is 290 nM; in data set [3], 18.8 µM. Moreover, the Activity entry in data set [6] and in data set [7] was “Toxic” throughout. In addition, the GI50 at 72 h is 3.46 µM in data set [4] and 4.8 µM in data set [5]. For the same compound, in the data set on ABCG2, the selectivity ratio worked out at 17.
As for `COc1ccc(/C=C/C(=O)c2cccc(Nc3nc(-c4ccccc4)nc4ccccc34)c2)cc1OC`, the IC50 in data set [1] was 460 nM.
Regarding `COc1cccc(/C=C/C(=O)c2ccc(Nc3nc(-c4ccc(OC)c(OC)c4)nc4ccccc34)cc2)c1`, the IC50 in data set [1] was 360 nM; in data set [3], 14.6 µM.
In turn, `COc1cccc(/C=C/C(=O)c2cccc(Nc3nc(-c4ccccc4)nc4ccccc34)c2)c1` gave an IC50 in data set [1] of 680 nM. Also, the Activity result in data set [6] and in data set [7] was “Toxic” each time.
Consider `COc1cccc(/C=C/C(=O)c2ccc(Nc3nc(-c4ccccc4)nc4ccccc34)cc2)c1`, for which the IC50 in data set [1] was 880 nM; in data set [3], 32.1 µM. Moreover, the Activity entry in data set [6] and in data set [7] was “Toxic” throughout.
`COc1ccc(/C=C/C(=O)c2ccc(Nc3nc(-c4ccccc4)nc4ccccc34)cc2)cc1` displayed an IC50 in data set [1] of 3550 nM.
For the compound `COc1cccc(/C=C/C(=O)c2cccc(Nc3nc(-c4ccc(OC)c(OC)c4)nc4ccccc34)c2)c1`, the half-maximal inhibitory concentration (IC50) was 310 nM in data set [1] and 8.24 µM in data set [3]. The GI50 at 72 h in data set [4] is 65.5 µM; in data set [5], 84.7 µM. The selectivity ratio in the data set with ABCG2 stood at 273.
Consider `COc1ccc(/C=C/C(=O)c2ccc(Nc3nc(-c4ccc(OC)c(OC)c4)nc4ccccc34)cc2)cc1`, for which, in data set [1], the IC50 came out at 3130 nM.
As to `COc1cccc(/C=C/C(=O)c2ccc(Nc3ncnc4ccccc34)cc2)c1`, the IC50 in data set [1] is 680 nM; in data set [3] it was 5.57 µM. Further, the Activity result in data set [6] and in data set [7] was “Toxic” each time.
